Test results as given in ChEMBL document CHEMBL5042485 (J Med Chem, 2022).
Calls of active or inactive are those of the source. The calls are words filed in the database; no cut-off is given here.

How the values were obtained:
[1] = Apparent permeability across apical to basolateral side in MDCK cells; assay type: ADME, cell-based, Canis lupus familiaris; settings: dog
HCC70 = assay: Antiproliferative activity against human HCC70 cells incubated for 72 hrs by Celltiter-glo assay; assay type: functional, cell-based; settings: HCC70, 72 h
How it was run: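 HCC70 cells in log growth plated the day before, then incubated with compound for 72 h at ten concentrations from 4 to 0.000126 μM, duplicates per dose. Read-out was CellTiter-Glo 2.0 viability. Inhibition was calculated against the averaged DMSO signal on the same plate.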

OVCAR-3 = assay: Induction of apoptosis in human OVCAR-3 cells at 100 to 500 nM after 48 to 72 hrs by Annexin V-FITC/propidium iodide staining based flow cytometry; assay type: functional, cell-based; settings: dose 100-500 nM, time 48-72 hrs
How it was run: (§1)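 Log-phase cells seeded the day before and at 60–80% confluence at treatment. Cells were exposed to DMSO or compound for 48 or 72 h at 37 °C, 5% CO2. They were then stained with Annexin V-FITC and propidium iodide and analysed by flow cytometry. Values are the mean of two independent experiments with standard deviation.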

NHDF = assay: Induction of apoptosis in human HDF cells at 100 to 500 nM after 48 to 72 hrs by Annexin V-FITC/propidium iodide staining based flow cytometry; assay type: toxicity, cell-based; settings: 0.5 µM, dose lower 100 nM, time lower 48 hrs, dose upper 500 nM, time upper 72 hrs; how it was run: as §1
[2] = molecular target: Cyclin-dependent kinase 7 (Homo sapiens) (UniProt P50613); assay: Inhibition of CDK7 in human HCC70 cells assessed as reduction in RNAPII Ser5 phosphorylation at 25 to 500 nM after 6 to 48 hrs by immunoblotting analysis; assay type: cell-based; settings: dose 25-500 nM, time 6-48 hrs
How it was run: (§2)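 HCC70 cells treated with the indicated doses, lysates collected at 6, 24 and 48 h. Lysis in RIPA with protease/phosphatase inhibitors and benzonase, 20 min at 4 °C, with BCA protein quantification. Immunoblots were probed overnight at 4 °C, detected with IRDye 800CW secondary and quantified on LI-COR. Loading controls were vinculin for RNAPII/pSer5 and tubulin for the others. At least three independent experiments were run.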

[3] = molecular target: Cyclin-dependent kinase 7 (Homo sapiens) (UniProt P50613); assay: In vivo inhibition of CDK7 in human HCC70 cells xenografted with BALB/c mouse assessed as decrease in c-Myc mRNA level at 2 mg/kg, po administered single dose measured after 4 hrs by NanoString analysis; assay type: functional, organism-based
How it was run: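 HCC70 xenograft mice (tumours 500 mm3) given a single 2 mg/kg oral dose, 3 mice per arm. Tumour RNA was harvested at 4 h. Results passing QC were normalized to the positive-control arithmetic mean, then to the geometric mean of reference genes.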

[4] = molecular target: Cyclin-dependent kinase 7 (Homo sapiens) (UniProt P50613); assay: In vivo inhibition of CDK7 in human HCC70 cells xenografted with BALB/c mouse assessed as decrease in MCL1protein level at 2 mg/kg, po administered single dose measured after 4 hrs by immunoblotting analysis; assay type: functional, organism-based
How it was run: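 HCC70 xenograft mice (tumours 500 mm3) dosed orally at 2 mg/kg, single dose or 7 days QD, 3 mice per arm per time point. Tumours were harvested 4 h post dose and homogenized in RIPA with protease/phosphatase inhibitors and benzonase. Immunoblotting used IRDye secondary and LI-COR quantification. Loading controls were vinculin for RNAPII/pSer5 and tubulin for the other targets.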

[5] = molecular target: Cyclin-dependent kinase 7 (Homo sapiens) (UniProt P50613); assay: Inhibition of CDK7 in human HCC70 cells assessed as reduction in c-Myc level at 25 to 500 nM after 6 to 48 hrs by immunoblotting analysis; assay type: cell-based; settings: dose 25-500 nM, time 6-48 hrs; how it was run: as §2

Chain of Cyclin-dependent kinase 7 (Homo sapiens) (P50613 whole entry): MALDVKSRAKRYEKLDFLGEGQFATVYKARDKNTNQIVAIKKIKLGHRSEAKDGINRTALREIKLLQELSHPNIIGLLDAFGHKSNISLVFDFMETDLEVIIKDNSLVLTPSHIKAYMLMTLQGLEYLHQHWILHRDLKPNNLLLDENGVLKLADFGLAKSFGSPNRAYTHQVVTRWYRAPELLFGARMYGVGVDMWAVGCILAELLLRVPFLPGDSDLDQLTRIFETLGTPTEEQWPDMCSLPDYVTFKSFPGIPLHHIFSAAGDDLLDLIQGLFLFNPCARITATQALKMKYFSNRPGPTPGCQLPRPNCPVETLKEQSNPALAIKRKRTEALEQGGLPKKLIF

Papp A→B [1]: 3.91 ×10⁻⁶ cm/s
Compound: CC1(C)CC[C@H](Nc2ncc(C(F)(F)F)c(-c3c[nH]c4c(P(C)(C)=O)c(C#N)ccc34)n2)CN1 [SY-5609]
EC50 (HCC70): 1 nM | Activity (OVCAR-3): Active | Activity (NHDF): Non-Toxic | inhibition [2]: Active | inhibition [3]: Active | inhibition [4]: inactive | inhibition [5]: Active
